Consider 15 molecules from ChEMBL document CHEMBL1121414, “Central nervous system activity of 7-substituted 1-azaphenoxathiin analogues and their oxidation products” (1980).

Some results are limits rather than exact numbers.

A word on the ED50: it is the dose at which the effect has come halfway, by size or by number of responders.

Test [1] is filed under the species Mus musculus. The test is described as follows: The compound was tested for antidepressant activity by its ability to reverse tetrabenazine induced ptosis in mice, perorally. The class given is functional. As to conditions: po. Summed up: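 Male albino CFI mice (18–22 g), groups of five, dosed po with test drug in methylcellulose suspension (initial screening dose 30 mg/kg). Tetrabenazine methanesulfonate 30 mg/kg was given ip 30 min later, and palpebral opening was scored after 30 min.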

Test [2] concerns Rattus norvegicus. The test is described as follows: The compound was tested for antidepressant activity by its ability to inhibit muricidal intraperitoneally. It counts as functional. As to conditions: ip. Summed up:
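Male Long-Evans rats (200–300 g), groups of five, given test drug ip as a methylcellulose suspension at an initial screening dose of 10 or 20 mg/kg. Mice were presented to the rats 30 min after dosing.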

For the molecule `COc1ccc2c(c1)Oc1cccnc1S2(=O)=O`, the figures for the ED50 in test [1] and in test [2] were > 30 mg/kg and > 10 mg/kg, respectively.

As for `O=S1(=O)c2ccc(Cl)cc2Oc2cccnc21`, the ED50 is 18 mg/kg in test [1] and > 10 mg/kg in test [2].

As for `O=S1(=O)c2ccc(C(F)(F)F)cc2Oc2cccnc21`, the ED50 stood at 1 mg/kg in test [1] and 17 mg/kg in test [2].

On to `O=S1(=O)c2ccccc2Oc2cccnc21`, for which the ED50 in test [1] was 12 mg/kg; in test [2], > 10 mg/kg.

Regarding `c1ccc2c(c1)Oc1cccnc1S2`, the ED50 is 8 mg/kg in test [1] and > 10 mg/kg in test [2].

On to `O=S1(=O)c2ccc(Br)cc2Oc2cccnc21`, for which the values for the ED50 in test [1] and in test [2] were 15 mg/kg and 7 mg/kg, respectively.

Take `Clc1ccc2c(c1)Oc1cccnc1S2`: the ED50 in test [1] was > 30 mg/kg; in test [2], > 10 mg/kg.

`O=S1(=O)c2ccc(NO)cc2Oc2cccnc21`: the ED50 in test [1] was 2 mg/kg; in test [2], > 10 mg/kg.

As for `NS(=O)(=O)c1ccc2c(c1)Oc1cccnc1S2`, the 50% effective dose (ED50) in test [1] is > 30 mg/kg; in test [2], 8 mg/kg.

Consider `Brc1ccc2c(c1)Oc1cccnc1S2`, for which the ED50 in test [1] is > 30 mg/kg; in test [2], > 10 mg/kg.

Turning to `COc1ccc2c(c1)Oc1cccnc1S2`, the ED50 in test [1] is > 30 mg/kg; in test [2] it was > 10 mg/kg.

Turning to `CN(C)CCCN1c2ccccc2CCc2ccccc21` [IMIPRAMINE], the values for the ED50 in test [1] and in test [2] were 2 mg/kg and 20 mg/kg, respectively.

For `FC(F)(F)c1ccc2c(c1)Oc1cccnc1S2`, the ED50 is 16 mg/kg in test [1] and > 10 mg/kg in test [2].

In the case of `O=[N+]([O-])c1ccc2c(c1)Oc1cccnc1S2(=O)=O`, the ED50 in test [1] was 10 mg/kg; in test [2] it was 12 mg/kg.

On to `O=[N+]([O-])c1ccc2c(c1)Oc1cccnc1S2`, for which the ED50 is > 30 mg/kg in test [1] and 7 mg/kg in test [2].
